# “And” between values parts separate entries of the source, which are not always exact repeats. Identical values can stand only once.
# Tested on: Fibroblast
# Assay: Multiplex assay against human fibroblast
# Format: toxicity, cell-based
# In short: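 Compound was added to live cells that had been stained at seeding with Hoechst33342, BioTracker Green Microtubule Cytoskeleton Dye, MitoTracker Red and Annexin V Alexa Fluor 680, and imaging followed on a CQ1 microscope at 37°C and 5% CO2. CellPathfinder machine-learning gating divided cells into Hoechst high-intensity objects or normal cells, normal cells into healthy, pyknosed or fragmented nuclei, and pyknosed cells into mitotic or apoptotic. Tubulin, mitochondrial-mass and membrane-permeability phenotypes are per cents of healthy-nucleus cells.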
# [1] = 12 h, 1 µM, compound concentration 1 uM
# [2] = 12 h, 10 µM, compound concentration 10 uM
# [3] = 24 h, 1 µM, compound concentration 1 uM
# [4] = 24 h, 10 µM, compound concentration 10 uM
# [5] = 48 h, 1 µM, compound concentration 1 uM
# [6] = 48 h, 10 µM, compound concentration 10 uM
compound,measurement,setting,value
O=C(Nc1c[nH]nc1-c1nc2cc(CN3CCOCC3)ccc2[nH]1)NC1CC1 [AT-9283],Population Apoptotic (%),[1],20% and 16.13%
same,Population Fragmented Nuclei (%),[1],9.94% and 5.09%
same,Population Healthy Nuclei (%),[1],62.43% and 80.56%
same,Population Hoechst High Intensity Objects (%),[1],0%
same,Population Membrane Permeable-Phenotype (%),[1],3.54% and 0.57%
same,Population Mitochondria Different-Phenotype (%),[1],14.16% and 13.22%
same,Population Mitotic Cells (%),[1],80% and 83.87%
same,Population Normal (%),[1],100%
same,Population Pyknosed Nuclei (%),[1],27.62% and 14.35%
same,Population Tubulin-Different-Phenotype (%),[1],24.78% and 24.71%
same,Total Cell Count,[1],181 and 216
same,Population Apoptotic (%),[2],30% and 36.21%
same,Population Fragmented Nuclei (%),[2],25% and 12.87%
same,Population Healthy Nuclei (%),[2],54.59% and 65.81%
same,Population Hoechst High Intensity Objects (%),[2],0%
same,Population Membrane Permeable-Phenotype (%),[2],19.63% and 13.41%
same,Population Mitochondria Different-Phenotype (%),[2],14.02% and 18.44%
same,Population Mitotic Cells (%),[2],70% and 63.79%
same,Population Normal (%),[2],100%
same,Population Pyknosed Nuclei (%),[2],20.41% and 21.32%
same,Population Tubulin-Different-Phenotype (%),[2],36.45% and 41.34%
same,Total Cell Count,[2],196 and 272
same,Population Apoptotic (%),[3],8.33% and 17.86%
same,Population Fragmented Nuclei (%),[3],12.64% and 5.88%
same,Population Healthy Nuclei (%),[3],67.58% and 68.78%
same,Population Hoechst High Intensity Objects (%),[3],0%
same,Population Membrane Permeable-Phenotype (%),[3],6.5% and 2.63%
same,Population Mitochondria Different-Phenotype (%),[3],13.01% and 9.87%
same,Population Mitotic Cells (%),[3],91.67% and 82.14%
same,Population Normal (%),[3],100%
same,Population Pyknosed Nuclei (%),[3],19.78% and 25.34%
same,Population Tubulin-Different-Phenotype (%),[3],28.46% and 22.37%
same,Total Cell Count,[3],182 and 221
same,Population Apoptotic (%),[4],38.98% and 73.44%
same,Population Fragmented Nuclei (%),[4],21.08% and 15.35%
same,Population Healthy Nuclei (%),[4],43.37% and 56.58%
same,Population Hoechst High Intensity Objects (%),[4],0%
same,Population Membrane Permeable-Phenotype (%),[4],23.61% and 16.28%
same,Population Mitochondria Different-Phenotype (%),[4],16.67% and 18.6%
same,Population Mitotic Cells (%),[4],61.02% and 26.56%
same,Population Normal (%),[4],100%
same,Population Pyknosed Nuclei (%),[4],35.54% and 28.07%
same,Population Tubulin-Different-Phenotype (%),[4],38.89% and 57.36%
same,Total Cell Count,[4],166 and 228
same,Population Apoptotic (%),[5],41.3% and 71.67%
same,Population Fragmented Nuclei (%),[5],16.56% and 16.58%
same,Population Healthy Nuclei (%),[5],54.14% and 51.34%
same,Population Hoechst High Intensity Objects (%),[5],0%
same,Population Membrane Permeable-Phenotype (%),[5],3.53% and 9.38%
same,Population Mitochondria Different-Phenotype (%),[5],11.76% and 7.29%
same,Population Mitotic Cells (%),[5],58.7% and 28.33%
same,Population Normal (%),[5],100%
same,Population Pyknosed Nuclei (%),[5],29.3% and 32.09%
same,Population Tubulin-Different-Phenotype (%),[5],23.53% and 35.42%
same,Total Cell Count,[5],157 and 187
same,Population Apoptotic (%),[6],43.48% and 91.01%
same,Population Fragmented Nuclei (%),[6],26.71% and 24.14%
same,Population Healthy Nuclei (%),[6],44.72% and 32.02%
same,Population Hoechst High Intensity Objects (%),[6],0%
same,Population Membrane Permeable-Phenotype (%),[6],12.5% and 29.23%
same,Population Mitochondria Different-Phenotype (%),[6],18.06% and 23.08%
same,Population Normal (%),[6],100%
same,Population Pyknosed Nuclei (%),[6],28.57% and 43.84%
same,Population Tubulin-Different-Phenotype (%),[6],27.78% and 72.31%
same,Total Cell Count,[6],161 and 203
CC(C)[C@H](C(=O)Nc1ccc(C(=O)NO)cc1)c1ccccc1 [AR-42],Population Apoptotic (%),[1],28.12% and 16.67%
same,Population Fragmented Nuclei (%),[1],8.81% and 7.87%
same,Population Healthy Nuclei (%),[1],74.61% and 85.39%
same,Population Hoechst High Intensity Objects (%),[1],0%
same,Population Membrane Permeable-Phenotype (%),[1],3.47% and 2.63%
same,Population Mitochondria Different-Phenotype (%),[1],4.17% and 7.89%
same,Population Mitotic Cells (%),[1],71.88% and 83.33%
same,Population Normal (%),[1],100%
same,Population Pyknosed Nuclei (%),[1],16.58% and 6.74%
same,Population Tubulin-Different-Phenotype (%),[1],4.17% and 7.24%
same,Total Cell Count,[1],193 and 178
same,Population Apoptotic (%),[2],32% and 26.67%
same,Population Fragmented Nuclei (%),[2],10.88% and 4.5%
same,Population Healthy Nuclei (%),[2],76.17% and 88.74%
same,Population Hoechst High Intensity Objects (%),[2],0%
same,Population Membrane Permeable-Phenotype (%),[2],6.8% and 2.54%
same,Population Mitochondria Different-Phenotype (%),[2],5.44% and 5.58%
same,Population Mitotic Cells (%),[2],68% and 73.33%
same,Population Normal (%),[2],100%
same,Population Pyknosed Nuclei (%),[2],12.95% and 6.76%
same,Population Tubulin-Different-Phenotype (%),[2],7.48% and 5.58%
same,Total Cell Count,[2],193 and 222
same,Population Apoptotic (%),[3],40% and 44.44%
same,Population Fragmented Nuclei (%),[3],11.98% and 8.95%
same,Population Healthy Nuclei (%),[3],80.21% and 86.32%
same,Population Hoechst High Intensity Objects (%),[3],0%
same,Population Membrane Permeable-Phenotype (%),[3],2.6% and 3.05%
same,Population Mitochondria Different-Phenotype (%),[3],2.6% and 3.66%
same,Population Mitotic Cells (%),[3],60% and 55.56%
same,Population Normal (%),[3],100%
same,Population Pyknosed Nuclei (%),[3],7.81% and 4.74%
same,Population Tubulin-Different-Phenotype (%),[3],1.95% and 1.83%
same,Total Cell Count,[3],192 and 190
same,Population Apoptotic (%),[4],50% and 57.14%
same,Population Fragmented Nuclei (%),[4],11.56% and 10.3%
same,Population Healthy Nuclei (%),[4],79.19% and 83.69%
same,Population Hoechst High Intensity Objects (%),[4],0%
same,Population Membrane Permeable-Phenotype (%),[4],3.65% and 0%
same,Population Mitochondria Different-Phenotype (%),[4],4.38% and 6.67%
same,Population Mitotic Cells (%),[4],50% and 42.86%
same,Population Normal (%),[4],100%
same,Population Pyknosed Nuclei (%),[4],9.25% and 6.01%
same,Population Tubulin-Different-Phenotype (%),[4],3.65% and 2.56%
same,Total Cell Count,[4],173 and 233
same,Population Apoptotic (%),[5],37.5% and 50%
same,Population Fragmented Nuclei (%),[5],15.15% and 11.46%
same,Population Healthy Nuclei (%),[5],76.77% and 82.29%
same,Population Hoechst High Intensity Objects (%),[5],0%
same,Population Membrane Permeable-Phenotype (%),[5],1.32% and 1.27%
same,Population Mitochondria Different-Phenotype (%),[5],19.74% and 7.59%
same,Population Mitotic Cells (%),[5],62.5% and 50%
same,Population Normal (%),[5],100%
same,Population Pyknosed Nuclei (%),[5],8.08% and 6.25%
same,Population Tubulin-Different-Phenotype (%),[5],2.63% and 3.8%
same,Total Cell Count,[5],198 and 192
same,Population Apoptotic (%),[6],31.48% and 89.58%
same,Population Fragmented Nuclei (%),[6],17.84% and 9.95%
same,Population Healthy Nuclei (%),[6],52.97% and 64.92%
same,Population Hoechst High Intensity Objects (%),[6],0%
same,Population Membrane Permeable-Phenotype (%),[6],1.02% and 3.23%
same,Population Mitochondria Different-Phenotype (%),[6],21.43% and 8.06%
same,Population Normal (%),[6],100%
same,Population Pyknosed Nuclei (%),[6],29.19% and 25.13%
same,Total Cell Count,[6],185 and 191
N#Cc1c(Oc2cccc(OS(=O)(=O)CCCC(F)(F)F)c2)cccc1C(F)(F)F,Population Apoptotic (%),[1],51% and 38%
same,Population Fragmented Nuclei (%),[1],13% and 27%
same,Population Healthy Nuclei (%),[1],63% and 48%
same,Population Hoechst High Intensity Objects (%),[1],2% and 7%
same,Population Membrane Permeable-Phenotype (%),[1],1% and 9%
same,Population Mitochondria Different-Phenotype (%),[1],7%
same,Population Mitotic Cells (%),[1],48% and 61%
same,Population Normal (%),[1],97% and 92%
same,Population Pyknosed Nuclei (%),[1],23% and 24%
same,Population Tubulin-Different-Phenotype (%),[1],38% and 59%
same,Total Cell Count,[1],146 and 148
same,Population Apoptotic (%),[2],31% and 66%
same,Population Fragmented Nuclei (%),[2],14% and 42%
same,Population Healthy Nuclei (%),[2],59% and 22%
same,Population Hoechst High Intensity Objects (%),[2],6% and 7%
same,Population Mitochondria Different-Phenotype (%),[2],7% and 3%
same,Population Mitotic Cells (%),[2],68% and 33%
same,Population Normal (%),[2],93% and 92%
same,Population Pyknosed Nuclei (%),[2],26% and 35%
same,Population Tubulin-Different-Phenotype (%),[2],36% and 75%
same,Total Cell Count,[2],180 and 138
same,Population Apoptotic (%),[3],50% and 54%
same,Population Fragmented Nuclei (%),[3],20% and 33%
same,Population Healthy Nuclei (%),[3],62% and 50%
same,Population Hoechst High Intensity Objects (%),[3],6% and 3%
same,Population Membrane Permeable-Phenotype (%),[3],1% and 5%
same,Population Mitochondria Different-Phenotype (%),[3],4% and 5%
same,Population Mitotic Cells (%),[3],50% and 45%
same,Population Normal (%),[3],93% and 96%
same,Population Pyknosed Nuclei (%),[3],17% and 16%
same,Population Tubulin-Different-Phenotype (%),[3],45% and 57%
same,Total Cell Count,[3],148 and 147
same,Population Apoptotic (%),[4],44% and 61%
same,Population Healthy Nuclei (%),[4],59% and 23%
same,Population Hoechst High Intensity Objects (%),[4],5% and 8%
same,Population Mitochondria Different-Phenotype (%),[4],12% and 22%
same,Population Mitotic Cells (%),[4],55% and 38%
same,Population Normal (%),[4],94% and 91%
same,Population Pyknosed Nuclei (%),[4],27% and 36%
same,Population Tubulin-Different-Phenotype (%),[4],43% and 77%
same,Total Cell Count,[4],174 and 127
same,Population Apoptotic (%),[5],60% and 38%
same,Population Fragmented Nuclei (%),[5],18% and 26%
same,Population Healthy Nuclei (%),[5],66% and 59%
same,Population Hoechst High Intensity Objects (%),[5],7% and 5%
same,Population Mitochondria Different-Phenotype (%),[5],5% and 2%
same,Population Mitotic Cells (%),[5],40% and 61%
same,Population Normal (%),[5],92% and 94%
same,Population Pyknosed Nuclei (%),[5],14%
same,Population Tubulin-Different-Phenotype (%),[5],42% and 56%
same,Total Cell Count,[5],145 and 133
same,Population Apoptotic (%),[6],52% and 59%
same,Population Fragmented Nuclei (%),[6],20% and 43%
same,Population Healthy Nuclei (%),[6],54% and 31%
same,Population Hoechst High Intensity Objects (%),[6],9% and 2%
same,Population Mitochondria Different-Phenotype (%),[6],12% and 15%
same,Population Mitotic Cells (%),[6],47% and 40%
same,Population Normal (%),[6],90% and 97%
same,Population Pyknosed Nuclei (%),[6],24% and 25%
same,Population Tubulin-Different-Phenotype (%),[6],47% and 89%
same,Total Cell Count,[6],172 and 150

# — ChEMBL document CHEMBL5724801, “EUbOPEN Chemogenomics Library - Multiplex” (2024)
